The source of these data is ChEMBL document CHEMBL5712920, “The histone methyltransferase inhibitor A-366 enhances hemoglobin expression in erythroleukemia cells upon co-exposure with chemical inducers in culture” (J Biol Res (Thessalon), 2021).

Data set [1] is described as follows: Cytotoxicity against mouse FLC clone 745 cells assessed as reduction in cell viability measured after 48 hrs by Neubauer chamber based microscopic analysis. It counts as toxicity.
Data set [2] in a line: Inhibition of G9a/GLP in HMBA-stiumulated mouse FLC clone 745 cells assessed as increase in erythroid differentiation at IC50 concentration measured after 72 hrs by benzidine-H2O2 based assay (reference value: 69.6%). Particulars: condition erythroleukemia.
Data set [3] deals with FLC clone 745. The data set is described as follows: Cytotoxicity against mouse FLC clone 745 cells assessed as reduction in cell viability at IC50 concentration measured up to 96 hrs by Neubauer chamber based microscopic analysis. The format is toxicity. Particulars: flc clone 745, 96 h. In a few lines: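 MEL-745 cells treated continuously with compound at its previously determined 48 h IC50, without inducer, for up to 96 h. Total cell number counted daily in a Neubauer chamber. Final DMSO ≤0.2% v/v.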

A short description of data set [4]: Cytotoxicity against HMBA-stiumulated mouse FLC clone 745 cells assessed as cell viability measured after 48 hrs by Neubauer chamber based microscopic analysis (reference value: 50.563%). The format is toxicity. Particulars: HMBA-stimulated FLC clone 745 cells, read-out: Activity.
Data set [5] is described as follows: Inhibition of G9a/GLP in HMBA-stiumulated mouse FLC clone 745 cells assessed as increase in erythroid differentiation at IC50 concentration measured after 96 hrs by benzidine-H2O2 based assay (reference value: 79.45%). Particulars: condition erythroleukemia.
The target of data set [6] is Histone-lysine N-methyltransferase EZH2 (Mus musculus) (UniProt Q61188). The data set is described as follows: Inhibition of EZH2 in HMBA-stiumulated mouse FLC clone 745 cells assessed as increase in erythroid differentiation at IC50 concentration measured after 72 hrs by benzidine-H2O2 based assay (reference value: 69.6%). It counts as cell-based.
Histone-lysine N-methyltransferase EZH2 (Mus musculus), sequence (Q61188 whole entry): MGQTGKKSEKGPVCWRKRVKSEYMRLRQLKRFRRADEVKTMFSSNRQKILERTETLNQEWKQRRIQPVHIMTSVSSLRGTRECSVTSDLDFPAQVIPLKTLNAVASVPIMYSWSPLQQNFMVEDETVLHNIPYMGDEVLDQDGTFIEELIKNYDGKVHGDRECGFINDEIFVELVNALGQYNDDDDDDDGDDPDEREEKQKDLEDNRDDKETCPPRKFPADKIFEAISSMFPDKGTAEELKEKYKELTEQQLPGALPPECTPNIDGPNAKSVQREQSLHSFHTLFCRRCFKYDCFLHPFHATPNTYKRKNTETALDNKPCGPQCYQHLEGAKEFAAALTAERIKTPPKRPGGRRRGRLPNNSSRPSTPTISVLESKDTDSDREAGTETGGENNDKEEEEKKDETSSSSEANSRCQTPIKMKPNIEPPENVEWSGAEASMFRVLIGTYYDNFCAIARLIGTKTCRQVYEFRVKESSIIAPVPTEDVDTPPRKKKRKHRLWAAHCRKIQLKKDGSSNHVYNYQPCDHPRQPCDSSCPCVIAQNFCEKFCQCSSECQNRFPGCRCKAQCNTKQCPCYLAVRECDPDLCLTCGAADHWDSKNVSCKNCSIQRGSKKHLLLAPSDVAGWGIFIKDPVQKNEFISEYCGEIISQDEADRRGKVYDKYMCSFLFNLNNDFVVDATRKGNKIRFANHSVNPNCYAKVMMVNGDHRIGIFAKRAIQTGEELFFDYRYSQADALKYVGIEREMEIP
Data set [7] shares this target. The data set is described as follows: Inhibition of EZH2 in HMBA-stiumulated mouse FLC clone 745 cells assessed as increase in erythroid differentiation at IC50 concentration measured after 96 hrs by benzidine-H2O2 based assay (reference value: 79.45%). The format is cell-based.
In data set [8] the target is Histone-lysine N-methyltransferase, H3 lysine-79 specific (Mus musculus) (UniProt F7CVL0). In words: Inhibition of DOT1L in HMBA-stiumulated mouse FLC clone 745 cells assessed as increase in erythroid differentiation at IC50 concentration measured after 72 hrs by benzidine-H2O2 based assay (reference value: 69.6%). The format is cell-based.
Histone-lysine N-methyltransferase, H3 lysine-79 specific (Mus musculus), sequence (F7CVL0 as listed by the source): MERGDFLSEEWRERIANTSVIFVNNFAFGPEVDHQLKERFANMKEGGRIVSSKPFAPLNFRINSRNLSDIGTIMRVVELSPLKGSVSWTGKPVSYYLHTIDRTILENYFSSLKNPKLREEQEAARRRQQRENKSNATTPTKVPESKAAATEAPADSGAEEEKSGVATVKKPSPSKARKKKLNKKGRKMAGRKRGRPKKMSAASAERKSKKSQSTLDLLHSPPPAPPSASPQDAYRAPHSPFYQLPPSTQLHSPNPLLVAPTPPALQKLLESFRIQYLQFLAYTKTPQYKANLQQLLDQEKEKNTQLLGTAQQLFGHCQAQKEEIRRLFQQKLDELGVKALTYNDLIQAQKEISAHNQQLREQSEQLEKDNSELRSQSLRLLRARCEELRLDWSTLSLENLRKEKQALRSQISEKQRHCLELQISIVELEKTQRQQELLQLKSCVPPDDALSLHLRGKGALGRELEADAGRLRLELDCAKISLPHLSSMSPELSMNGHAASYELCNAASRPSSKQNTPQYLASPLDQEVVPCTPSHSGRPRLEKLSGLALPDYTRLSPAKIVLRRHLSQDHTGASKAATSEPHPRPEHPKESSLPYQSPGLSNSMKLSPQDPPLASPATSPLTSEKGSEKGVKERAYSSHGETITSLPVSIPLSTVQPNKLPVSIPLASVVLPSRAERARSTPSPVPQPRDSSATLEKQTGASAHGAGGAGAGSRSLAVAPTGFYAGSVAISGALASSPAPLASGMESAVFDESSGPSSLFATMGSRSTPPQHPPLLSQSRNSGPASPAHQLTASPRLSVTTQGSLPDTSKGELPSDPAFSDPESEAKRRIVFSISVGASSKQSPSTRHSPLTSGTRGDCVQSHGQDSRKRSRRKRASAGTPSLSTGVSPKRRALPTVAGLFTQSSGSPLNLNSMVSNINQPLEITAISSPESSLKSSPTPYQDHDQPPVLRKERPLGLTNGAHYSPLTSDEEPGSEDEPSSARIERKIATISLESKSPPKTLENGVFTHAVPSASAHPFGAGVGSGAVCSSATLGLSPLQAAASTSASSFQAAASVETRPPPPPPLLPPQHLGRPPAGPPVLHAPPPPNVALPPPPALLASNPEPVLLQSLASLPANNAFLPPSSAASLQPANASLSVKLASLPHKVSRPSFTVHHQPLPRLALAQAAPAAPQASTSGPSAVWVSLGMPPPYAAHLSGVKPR
Data set [9] has the same target. In words: Inhibition of DOT1L in HMBA-stiumulated mouse FLC clone 745 cells assessed as increase in erythroid differentiation at IC50 concentration measured after 96 hrs by benzidine-H2O2 based assay (reference value: 79.45%). It counts as cell-based.
The target of data set [10] is Protein arginine N-methyltransferase 3 (Mus musculus) (UniProt Q922H1). In words: Inhibition of PRMT3 in HMBA-stiumulated mouse FLC clone 745 cells assessed as increase in erythroid differentiation at IC50 concentration measured after 72 hrs by benzidine-H2O2 based assay (reference value: 69.6%). It counts as cell-based.
Protein arginine N-methyltransferase 3 (Mus musculus), sequence (Q922H1 whole entry): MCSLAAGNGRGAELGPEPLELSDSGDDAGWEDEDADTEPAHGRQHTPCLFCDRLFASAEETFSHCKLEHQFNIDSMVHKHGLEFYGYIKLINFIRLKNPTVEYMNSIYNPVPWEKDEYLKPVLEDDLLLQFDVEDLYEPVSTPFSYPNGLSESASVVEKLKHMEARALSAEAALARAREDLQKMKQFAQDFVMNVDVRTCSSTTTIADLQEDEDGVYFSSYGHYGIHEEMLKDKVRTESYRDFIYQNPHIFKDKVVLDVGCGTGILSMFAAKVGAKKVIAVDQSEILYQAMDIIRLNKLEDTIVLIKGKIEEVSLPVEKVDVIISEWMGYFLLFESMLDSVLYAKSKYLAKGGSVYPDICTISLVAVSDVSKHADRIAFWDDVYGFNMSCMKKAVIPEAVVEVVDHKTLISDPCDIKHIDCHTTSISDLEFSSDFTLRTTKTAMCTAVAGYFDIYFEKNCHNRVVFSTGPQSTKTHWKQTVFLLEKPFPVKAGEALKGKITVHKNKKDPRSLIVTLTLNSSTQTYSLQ
The target is the same in data set [11]. In words: Inhibition of PRMT3 in HMBA-stiumulated mouse FLC clone 745 cells assessed as increase in erythroid differentiation at IC50 concentration measured after 96 hrs by benzidine-H2O2 based assay (reference value: 79.45%). The format is cell-based.
Data set [12] deals with N-lysine methyltransferase SMYD2 (Mus musculus) (UniProt Q8R5A0). In words: Inhibition of SMYD2 in HMBA-stiumulated mouse FLC clone 745 cells assessed as increase in erythroid differentiation at IC50 concentration measured after 72 hrs by benzidine-H2O2 based assay (reference value: 69.6%). The format is cell-based.
N-lysine methyltransferase SMYD2 (Mus musculus), sequence (Q8R5A0 whole entry): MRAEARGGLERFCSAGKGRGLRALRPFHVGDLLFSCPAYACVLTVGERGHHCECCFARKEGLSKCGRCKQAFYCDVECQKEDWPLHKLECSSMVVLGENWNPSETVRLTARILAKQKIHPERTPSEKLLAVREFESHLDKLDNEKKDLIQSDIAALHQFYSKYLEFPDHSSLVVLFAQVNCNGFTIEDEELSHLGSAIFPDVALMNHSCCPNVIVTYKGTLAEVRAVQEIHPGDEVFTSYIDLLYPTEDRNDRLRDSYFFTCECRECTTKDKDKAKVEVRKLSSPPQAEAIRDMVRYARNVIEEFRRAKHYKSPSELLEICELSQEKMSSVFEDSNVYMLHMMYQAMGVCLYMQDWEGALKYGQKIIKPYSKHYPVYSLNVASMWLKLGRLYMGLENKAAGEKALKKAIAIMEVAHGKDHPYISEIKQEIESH
For data set [13] the target is unchanged. In words: Inhibition of SMYD2 in HMBA-stiumulated mouse FLC clone 745 cells assessed as increase in erythroid differentiation at IC50 concentration measured after 96 hrs by benzidine-H2O2 based assay (reference value: 79.45%). The format is cell-based.
For data set [14], the target named is Histone-lysine N-methyltransferase KMT5B (Mus musculus) (UniProt Q3U8K7). In words: Inhibition of SUV420H1 in HMBA-stiumulated mouse FLC clone 745 cells assessed as increase in erythroid differentiation at IC50 concentration measured after 96 hrs by benzidine-H2O2 based assay (reference value: 79.45%). It counts as cell-based.
Histone-lysine N-methyltransferase KMT5B (Mus musculus), sequence (Q3U8K7 whole entry): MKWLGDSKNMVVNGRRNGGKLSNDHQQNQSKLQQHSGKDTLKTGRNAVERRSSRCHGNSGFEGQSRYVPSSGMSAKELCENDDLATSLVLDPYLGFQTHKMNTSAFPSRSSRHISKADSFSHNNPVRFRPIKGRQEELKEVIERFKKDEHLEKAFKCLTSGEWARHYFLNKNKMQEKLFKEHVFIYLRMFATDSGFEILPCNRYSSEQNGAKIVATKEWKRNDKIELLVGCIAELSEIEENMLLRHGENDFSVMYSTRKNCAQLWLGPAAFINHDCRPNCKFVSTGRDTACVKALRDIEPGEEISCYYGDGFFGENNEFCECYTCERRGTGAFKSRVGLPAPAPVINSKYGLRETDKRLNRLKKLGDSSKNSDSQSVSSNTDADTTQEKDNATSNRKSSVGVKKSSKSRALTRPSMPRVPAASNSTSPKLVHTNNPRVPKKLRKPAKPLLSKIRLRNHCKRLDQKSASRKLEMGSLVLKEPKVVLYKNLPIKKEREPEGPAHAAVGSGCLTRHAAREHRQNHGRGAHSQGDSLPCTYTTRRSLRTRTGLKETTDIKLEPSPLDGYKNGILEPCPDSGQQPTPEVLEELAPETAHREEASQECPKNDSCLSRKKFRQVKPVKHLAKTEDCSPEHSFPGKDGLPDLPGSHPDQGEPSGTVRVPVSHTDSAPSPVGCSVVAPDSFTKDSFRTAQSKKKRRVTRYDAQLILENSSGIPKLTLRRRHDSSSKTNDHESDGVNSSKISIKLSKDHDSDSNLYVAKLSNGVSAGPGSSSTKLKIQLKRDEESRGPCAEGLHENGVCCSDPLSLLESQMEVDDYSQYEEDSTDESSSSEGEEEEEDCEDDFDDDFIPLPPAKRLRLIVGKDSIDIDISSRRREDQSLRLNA
For data set [15] the target is unchanged. In words: Inhibition of SUV420H1 in HMBA-stiumulated mouse FLC clone 745 cells assessed as increase in erythroid differentiation at IC50 concentration measured after 72 hrs by benzidine-H2O2 based assay (reference value: 69.6%). It counts as cell-based.

Turning to `COc1cc2c(NC3CCN(C(C)C)CC3)nc(C3CCCCC3)nc2cc1OCCCN1CCCC1`, the concentration for half-maximal inhibition (IC50) at 48 h in data set [1] worked out at 0.44 µM. Moreover, the “inhibition (INH)” value in data set [2] and in data set [5] was below 1% throughout. The Activity entry in data set [3] is “Toxic”. Also, in data set [4], the viability at 48 h is 7.56%.
Consider `CCc1cc(C)[nH]c(=O)c1CNC(=O)c1cc(-c2ccc(N3CCN(C(C)C)CC3)nc2)cc2c1cnn2C(C)C`, for which, in data set [1], the IC50 at 48 h was determined as 3.2 µM. For the same compound, the viability at 48 h in data set [4] was found to be 6.96%. Further, the inhibition in [6] and in data set [7] was below 1% in each case.
With `CC(C)N(CCCNC(=O)Nc1ccc(C(C)(C)C)cc1)C[C@H]1O[C@@H](n2cc(Br)c3c(N)ncnc32)[C@H](O)[C@@H]1O`, the inhibition in data set [8] amounted to 4.3%; in [9], 6.64%. Further, the half-maximal inhibitory concentration (IC50) at 48 h in data set [1] was 2.3 µM. In addition, the viability at 48 h in data set [4] came out at 23.9%.
With `O=C(NCC(=O)N1CCCC1)Nc1ccc2cnccc2c1`, the concentration for half-maximal inhibition (IC50) at 48 h in [1] came to 11 µM. In addition, the inhibition was 18.9% in data set [10] and 47.7% in data set [11]. Moreover, the viability at 48 h in [4] is 31.6%.
Turning to `COc1cc2c(NC3CCN(C(C)C)CC3)nc(N3CCC(F)(F)CC3)nc2cc1OCCCN1CCCC1`, the IC50 at 48 h in data set [1] was 1.6 µM. For the same compound, the “inhibition (INH)” value in data set [2] and in [5] was below 1% each time. In [3], the Activity result is reported as “Toxic”. For the same compound, the viability at 48 h in data set [4] was found to be 4.2%.
With `CCN(C(=O)CO)[C@H]1CN(/C(=N\C#N)Nc2cccc(OC(F)F)c2)N=C1c1ccc(Cl)c(Cl)c1`, the 50% inhibitory concentration (IC50) at 48 h in data set [1] was 4.7 µM. The inhibition in data set [12] came out at 12.7%; in [13], 22.6%. Further, the viability at 48 h in [4] was 22.8%.
Take `Clc1cc2c(NC3CCCC3)nnc(-c3ccncc3)c2cc1Cl`: the half-maximal inhibitory concentration (IC50) at 48 h in [1] came out at 20 µM. Also, the inhibition in [14] was 19%; in [15], below 1%. Besides, the viability at 48 h in [4] amounted to 27.2%.
Take `CCCc1cc(C)[nH]c(=O)c1CNC(=O)c1cc(-c2ccnc(N3CCN(C)CC3)c2)cc2c1cnn2C(C)C`: the IC50 at 48 h in [1] amounted to 2.2 µM. In addition, the viability at 48 h in [4] was determined as 20.6%. Moreover, the inhibition in [6] and in data set [7] was below 1% in each case.
For `O=C([C@@H](Cc1cccc(C(F)(F)F)c1)NS(=O)(=O)c1cc(F)c2c(c1)CCNC2)N1CCCC1`, in data set [1], the 50% inhibitory concentration (IC50) at 48 h came to 20 µM. The viability at 48 h in data set [4] is 18.7%.
Turning to `Cc1cn(CCN2CCN(c3ccccc3-c3cc(C#N)cc(C(=O)NCCCN4CCCC4)c3)CC2)c2ccccc12`, the IC50 at 48 h in data set [1] was 0.68 µM. In addition, the values for the inhibition in [12] and in data set [13] were 1.3% and 9%, respectively. In addition, the viability at 48 h in [4] was determined as 16.6%.
For `CN1CCN(c2ccc(-c3cccc(CN4CCOCC4)c3)cc2NC(=O)c2c[nH]c(=O)cc2C(F)(F)F)CC1`, the Activity result in data set [3] is on record as “Toxic”. The viability at 48 h in data set [4] is 7.57%.
